Our source for the inhibition, EC50 and selectivity ratio values is ChEMBL document CHEMBL1122491, “Synthesis and biological activity of 5-(trifluoromethyl)- and 5-(pentafluoroethyl)pyrimidine nucleoside analogues” (J Med Chem, 1983).

The subject of series [1] is Human alphaherpesvirus 1. Briefly: In vitro percent inhibition of replication of HSV-1 cells at 100 uM concentration. Type of series: functional. The conditions noted are these: Human alphaherpesvirus 1, HSV-1. In short, it runs like this:
(§1)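 Confluent Vero monolayers in Dulbecco's medium + 10% fetal calf serum were infected with HSV-1 strain CL-101 at MOI 10. After 1 h adsorption at 37 °C, the inoculum was removed and the cells washed with PBS. Compound in serum-containing medium was added for 40 h at 37 °C. Virus released by one freeze-thaw was titred by plaque assay on Vero cells. Percent inhibition was pfu relative to drug-free cultures. ED50 came from dose-response curves of at least two independent experiments.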

In series [2] the test system is L1210. Briefly: In vitro percent inhibition of replication of L1210 cells at 100 uM concentration. Type of series: functional. The settings on record: Mus musculus. In short, it runs like this: (§2)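 Mouse L1210 and S-180 suspension cultures were kept in Fischer's medium + 10% horse serum at 37 °C, 5% CO2. Exponentially growing cells at 2 × 10⁴ cells/mL were given compound. The increase in cell number versus drug-free control was counted after 24, 48 and 72 h. ED50 came from dose-response curves of at least two independent experiments.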

Series [3] concerns Human alphaherpesvirus 1. Briefly: Concentration required to inhibit replication of HSV-1 cell by 50%. The settings on record: Human alphaherpesvirus 1, HSV-1; read-out: ED50 (the source's name). The class given is functional. In short, it runs like this: as §1
Series [4] in a line: In vitro percent inhibition of replication of S-180 cells at 100 uM concentration. Type of series: functional. The settings on record: Mus musculus. In short, it runs like this: as §2
Series [5] relates to Human alphaherpesvirus 1. Briefly: In vitro percent inhibition of replication of HSV-1 cells at 10 uM concentration. Type of series: functional. The conditions noted are these: Human alphaherpesvirus 1, HSV-1. Put shortly:
as §1

The test system of series [6] is Human alphaherpesvirus 1. Briefly: In vitro percent inhibition of replication of HSV-1 cells at 20 uM concentration. The class given is functional. The settings on record: Human alphaherpesvirus 1, HSV-1. Put shortly: as §1
In series [7] the test system is Human alphaherpesvirus 1. Description: In vitro percent inhibition of replication of HSV-1 cells at 5 uM concentration. The settings on record: Human alphaherpesvirus 1, HSV-1. Type of series: functional. In short, it runs like this:
as §1

Series [8] relates to Vero. Briefly: In vitro percent inhibition of replication of vero cells at 50 uM concentration. The class given is functional. The settings on record: Chlorocebus sabaeus. Put shortly: (§3)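 Uninfected Vero cells were seeded at 0.1 confluency in Dulbecco's medium + 10% fetal calf serum and grown 1 day at 37 °C, 5% CO2. Compound was then added in growth medium. Cells were detached with 0.125% trypsin/0.02% EDTA for 15 min at 37 °C, dispersed by pipetting, stained with Trypan blue and counted by hemocytometer. ED50 came from dose-response curves of at least two independent experiments.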

The nature of series [9]: In vitro percent inhibition of replication of S-180 cells at 25 uM concentration. The class given is functional. The settings on record: Mus musculus. Put shortly: as §2
For series [10], the system named is L1210. Description: In vitro percent inhibition of replication of L1210 cells at 25 uM concentration. The class given is functional. The settings on record: Mus musculus. Put shortly:
as §2

A short description of series [11]: Concentration required to inhibit replication of S-180 cell by 50%. Type of series: functional. The settings on record: Mus musculus, read-out: ED50 (the source's name). Put shortly: as §2
Series [12] can be described thus: In vitro percent inhibition of replication of S-180 cells at 50 uM concentration. The conditions noted are these: Mus musculus. The class given is functional. Put shortly:
as §2

In series [13] the test system is Vero. Description: In vitro percent inhibition of replication of vero cells at 25 uM concentration. The class given is functional. The settings on record: Chlorocebus sabaeus. Put shortly:
as §3

Series [14] deals with Vero. Briefly: Concentration required to inhibit replication of vero cell by 50%. The class given is functional. The settings on record: Chlorocebus sabaeus, read-out: ED50 (the source's name). In short, it runs like this:
as §3

Series [15] relates to L1210. Briefly: Concentration required to inhibit replication of L1210 cell by 50%. The conditions noted are these: Mus musculus, read-out: ED50 (the source's name). Type of series: functional. Put shortly: as §2
Series [16] deals with L1210. Briefly: In vitro percent inhibition of replication of L1210 cells at 50 uM concentration. The class given is functional. The conditions noted are these: Mus musculus. In short, it runs like this:
as §2

The subject of series [17] is Human alphaherpesvirus 1. Briefly: In vitro percent inhibition of replication of HSV-1 cells at 80 uM concentration. Type of series: functional. The conditions noted are these: Human alphaherpesvirus 1, HSV-1. Put shortly: as §1
The test system of series [18] is Human alphaherpesvirus 1. Description: In vitro percent inhibition of replication of HSV-1 cells at 40 uM concentration. The class given is functional. The conditions noted are these: Human alphaherpesvirus 1, HSV-1. Put shortly:
as §1

Series [19] in a line: Therapeutic index was determined as the ratio fo ED50(vero)/ ED50(HSV-1). The settings on record: monkey, Vero cells. Put shortly:
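Ratio of ED50 for uninfected Vero cell replication (cell counts after compound exposure) to ED50 for HSV-1 yield in Vero cells (plaque titration after 40 h infection at MOI 10). Both ED50 values were estimated from dose-response curves of at least two independent experiments.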

For series [20], the system named is Vero. Description: In vitro percent inhibition of replication of vero cells at 100 uM concentration. The conditions noted are these: Chlorocebus sabaeus. Type of series: functional. In short, it runs like this:
as §3

For series [21], the system named is Vero. Description: In vitro percent inhibition of replication of vero cells at 5 uM concentration. The class given is functional. The conditions noted are these: Chlorocebus sabaeus. Put shortly: as §3
Series [22] is described as follows: In vitro percent inhibition of replication of S-180 cells at 12.5 uM concentration. The settings on record: Mus musculus. The class given is functional. In short, it runs like this:
as §2

Series [23] concerns L1210. Description: In vitro percent inhibition of replication of L1210 cells at 12.5 uM concentration. The class given is functional. The conditions noted are these: Mus musculus. Put shortly: as §2
Series [24] has as its system Human alphaherpesvirus 1. Description: In vitro percent inhibition of replication of HSV-1 cells at 12.5 uM concentration. The class given is functional. The conditions noted are these: Human alphaherpesvirus 1, HSV-1. In short, it runs like this: as §1
Series [25] relates to Human alphaherpesvirus 1. Briefly: In vitro percent inhibition of replication of HSV-1 cells at 1.25 uM concentration. The class given is functional. The settings on record: Human alphaherpesvirus 1, HSV-1. Put shortly: as §1
For series [26], the system named is Vero. Description: In vitro percent inhibition of replication of vero cells at 200 uM concentration. The class given is functional. The conditions noted are these: Chlorocebus sabaeus. In short, it runs like this: as §3
Series [27] deals with Vero. Description: In vitro percent inhibition of replication of vero cells at 400 uM concentration. Type of series: functional. The settings on record: Chlorocebus sabaeus. Put shortly:
as §3

The nature of series [28]: In vitro percent inhibition of replication of S-180 cells at 200 uM concentration. The conditions noted are these: Mus musculus. Type of series: functional. In short, it runs like this: as §2
Series [29] concerns Human alphaherpesvirus 1. Briefly: In vitro percent inhibition of replication of HSV-1 cells at 50 uM concentration. Type of series: functional. The conditions noted are these: Human alphaherpesvirus 1, HSV-1. Put shortly:
as §1

Series [30] deals with L1210. Description: In vitro percent inhibition of replication of L1210 cells at 200 uM concentration. The class given is functional. The conditions noted are these: Mus musculus. In short, it runs like this:
as §2

Series [31] has as its system L1210. Description: In vitro percent inhibition of replication of L1210 cells at 400 uM concentration. Type of series: functional. The conditions noted are these: Mus musculus. In short, it runs like this: as §2
A short description of series [32]: In vitro percent inhibition of replication of S-180 cells at 0.1 uM concentration. The settings on record: Mus musculus. The class given is functional. In short, it runs like this: as §2
Series [33] relates to Vero. Description: In vitro percent inhibition of replication of vero cells at 10 uM concentration. The conditions noted are these: Chlorocebus sabaeus. Type of series: functional. Put shortly:
as §3

For series [34], the system named is Vero. Briefly: In vitro percent inhibition of replication of vero cells at 1 uM concentration. The class given is functional. The settings on record: Chlorocebus sabaeus. Put shortly: as §3

SMILES strings stand for the structures. A value given as a limit tells only on which side of the number the result lay.

By inhibition is commonly meant the relative decrease from the control value, in per cent. As for `O=c1[nH]c(=O)n(C2C[C@@H](O)[C@@H](CO)O2)cc1C(F)(F)C(F)(F)F` (stereo partly drawn), the results for the inhibition at 100 µM in series [1], in series [2] and in [4] were 15%, 17% and 28%, respectively. Further, the EC50 in [3] was above 400 µM.

In turn, `CC(=O)OC[C@H]1OC(n2cc(C(F)(F)F)c(=O)[nH]c2=O)[C@H](OC(C)=O)[C@H]1OC(C)=O` (stereo partly drawn) came in with an inhibition at 10 µM in series [5] of 61%. In addition, the inhibition at 20 µM in series [6] came out at 92%. Besides, the values for the inhibition at 5 µM in series [7] and in series [21] were 17% and 0%, respectively. Moreover, the inhibition at 50 µM in series [8] was found to be 57%; in [12] it was 60%; in series [16] it was 58%. The inhibition at 25 µM was found to be 47% in series [9], 13% in series [10] and 8% in series [13]. Also, the EC50 was found to be 25 µM in series [11], 7 µM in [3], 45 µM in [14] and 45 µM in series [15]. The inhibition at 100 µM amounted to 95% in [2], 95% in series [4] and 100% in [20]. In addition, the inhibition at 80 µM in series [17] came out at 98%. Moreover, the inhibition at 40 µM in [18] came to 97%. The selectivity ratio in [19] came out at 6.4.

As for `CC(=O)OC[C@H]1OC(n2cc(C(F)(F)C(F)(F)F)c(=O)[nH]c2=O)C[C@H]1OC(C)=O` (stereo partly drawn), the inhibition at 12.5 µM in [22] was found to be 37%; in series [23] it was 14%; in [24], 51%. Moreover, in series [3], the EC50 is 12.5 µM. Besides, testing at 1.25 µM in series [25] gave an inhibition of 26%.

Regarding `O=c1[nH]c(=O)n(C2O[C@H](CO)[C@@H](O)[C@@H]2O)cc1C(F)(F)F` (stereo partly drawn), the inhibition at 10 µM in series [5] stood at 74%. For the same compound, the inhibition at 200 µM in [26] turned out to be 14%; in series [28] it was 71%; in series [30], 84%. Also, the inhibition at 400 µM in series [27] came out at 66%; in series [31] it was 87%. Moreover, the inhibition at 100 µM stood at 99% in series [1], 66% in series [2], 59% in series [4] and 4% in [20]. The inhibition at 50 µM was 0% in series [8], 46% in [12], 88% in series [29] and 33% in series [16]. For the same compound, the results for the inhibition at 25 µM in series [9] and in series [10] were 41% and 19%, respectively. In addition, the EC50 in series [11] was determined as 65 µM; in series [3], 5 µM; in series [14], 320 µM; in series [15], 70 µM. For the same compound, in series [19], the selectivity ratio turned out to be 64.

The compound `O=c1[nH]c(=O)n([C@H]2C[C@H](O)[C@@H](CO)O2)cc1C(F)(F)F` [TRIFLURIDINE] returned an inhibition at 0.1 µM in series [32] of 100%. This compound also came in with an inhibition at 10 µM in [33] of 100%. In series [34], this compound yielded an inhibition at 1 µM of 63%.
